# Source: PubChem BioAssay
# PfG6PD inh = PfG6PD (Plasmodium falciparum) enzyme inhibition. PfGluPho enzyme, NADPH resazurin-diaphorase fluorescence. AID 504690. inhibition, % at 20 µM. hit rate 0.78% among 350,000;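 active means inhibition reaching at least a set limit at 20 µM in the primary screen, cut at about 59% in these data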
# EP2 modulator = EP2 receptor (human) modulation; EP2-expressing cells, cAMP HTRF FRET, PGE2 co-stimulation; induction, % at 25 µM; hit rate 0.83% among 260,000;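 active means compounds whose cAMP rise, as percent of the full-agonist control response, exceeds 60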;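 further: rat C6 glioma line stably carrying human EP2 under a CMV promoter; the protocol text gives 20 µM as final concentration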
# TbHK1 inh = T. brucei hexokinase 1 inhibition; hit rate 0.11% among 220,000; inhibition, % at 10 µM; AID 1430; recombinant TbHK1, G6PDH-coupled NADH A340;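 active means inhibition of 50% or more in the single-dose primary screen; inactive means inhibition below 50%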
# PHOSPHO1 block = PHOSPHO1 (human) inhibition | inhibition, % at 13.3 µM | recombinant PHOSPHO1, absorbance phosphatase assay | hit rate 1.1% among 290,000 | Q8TCT1; in the data active means inhibition above about 60%
# Target sequence (Q8TCT1 whole entry, looked up): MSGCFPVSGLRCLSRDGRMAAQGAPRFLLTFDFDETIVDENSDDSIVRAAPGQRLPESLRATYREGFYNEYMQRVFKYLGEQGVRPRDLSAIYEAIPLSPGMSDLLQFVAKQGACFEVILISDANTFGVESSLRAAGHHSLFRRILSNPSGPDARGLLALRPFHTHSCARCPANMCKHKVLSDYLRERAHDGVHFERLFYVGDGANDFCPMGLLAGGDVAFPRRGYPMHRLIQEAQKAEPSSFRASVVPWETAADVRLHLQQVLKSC
# HKDC1 inhibitor = inhibitors of human hexokinase HKDC1 | Q2TB90 | recombinant HKDC1, G6PDH/diaphorase resazurin coupled fluorescence | hit rate 0.16% among 340,000 | inhibition, % at 20 µM | AID 493160;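 active means inhibition above about 35% when tested at 20 µM, limit read from the data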
#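 test system = in-house recombinant HK5 (HKDC1) enzyme | amount = HKDC1 at 5 µg/mL | control set = DMSO-enzyme wells negative, buffer-substituted wells positive | compound = one dose of 20 µM, 1% DMSO | schedule = reaction time 90 min, room temperature, protected from light | technique = resorufin fluorescence at 613 nm | reagent = glucose with 1 mM ATP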
# PGE2 EP2 inh = inhibitors of human EP2 prostaglandin E2 receptor; hit rate 0.52% among 260,000; AID 1422; inhibition, % at 25 µM; C6 glioma cells expressing human EP2, cAMP TR-FRET; cells stimulated with saturating PGE2;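 active means percent inhibition above 40 after rounding to a whole number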;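 further: rat C6 glioma host cells with rolipram phosphodiesterase inhibitor present; the protocol text gives 20 µM as final concentration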
# EP2 confirm = EP2 receptor cAMP induction, counter-screens negative; shares compounds with EP2 modulator; C6 glioma EP2 cells, cAMP HTRF induction; plus low (about EC15) PGE2 agonist; calls only at 20 µM (by protocol); hit rate 47% among 1,300; AID 1080;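 active means cAMP induction above 50% in the main assay while under 30% in all four parallel counter assays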;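 further: rat C6 glioma cells stably expressing human EP2 receptor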
# Numbers stand for hits; - = inactive; . = not tested or not shown; + = active, no number. A selection: hits, their analogues and other compounds. The true share with any hit is near 2.5%.
SMILES,PfG6PD inh,EP2 modulator,TbHK1 inh,PHOSPHO1 block,HKDC1 inhibitor,PGE2 EP2 inh,EP2 confirm
Cc1ccc(C(=O)O)cc1NC(=S)NC(=O)c1ccc(-c2ccccc2)cc1,-,74,-,-,-,-,+
Nc1n[nH]c2c1C1(CCCCC1)Cc1ccccc1-2,-,74,-,-,-,-,+
CCn1c(SCC(=O)Nc2ccccc2Br)nnc1-c1cnccn1,-,.,.,-,-,.,.
Cc1cc(C)c(S(=O)(=O)c2ccccc2)c(OC(=O)c2cc(F)c(F)cc2Cl)n1,-,73,-,-,-,-,-
COc1ccc(N2CCN(c3nc4c(c(=O)n(C)c(=O)n4C)n3Cc3ccccc3)CC2)cc1,-,69,-,-,-,-,-
CCc1ccc2[nH]c(=O)c(CN(CCN(C)C)C(=O)Nc3cccc(Cl)c3)cc2c1,.,-,.,.,.,-,.
Fc1ccccc1Nc1nc2c(s1)CCc1ccccc1-2,.,79,-,-,.,-,+
CCn1c2ccccc2c2cc(/C=N/n3c(C)nnc3C)ccc21,-,94,-,-,-,-,+
C=CCc1cc(C=O)cc(OCC)c1OCc1ccc(Cl)cc1,-,87,-,-,-,-,+
COc1ccc(OCCCC(=O)Nc2cccc(SC)c2)cc1,-,-,-,-,-,-,.
COc1ccc(CN2C=C3C(=O)C(C)(OC(=O)CCc4ccccc4)C(=O)C=C3C=C2c2ccc(C#N)cc2)cc1 (stereo not given),-,-,-,-,-,-,.
CCCCOc1cc(C)nc(NCc2ccccc2)n1,-,78,-,-,-,-,+
CC(=O)NC(c1ccccc1)c1cccnc1 (stereo not given),-,70,-,-,-,-,-
CN(Cc1c(C(=O)N2CCc3ccccc3C2)nc2ccc(Cl)cn12)C(C1CC1)C1CC1,-,76,-,-,-,-,-
COc1cnc(N(C)C)nc1Sc1cccc(Cl)c1,-,76,-,-,-,-,+
Cc1ccc(O)c(NC(=O)C2CC(c3ccccc3O)=NO2)c1 (stereo not given),.,-,.,.,.,-,.
Cc1cc(C)cc(C(=O)Nc2c3c(nn2C(C)(C)C)CS(=O)(=O)C3)c1,-,.,.,-,-,.,.
COc1ccc2cc(CN(Cc3ccccc3)C(=S)NCCCN(C)C)c(=O)[nH]c2c1,.,-,.,.,.,-,.
COCC(O)CNCc1cc2c(-c3cccc(F)c3)nn(-c3ccccc3)c2[nH]c1=O (stereo not given),.,-,.,.,.,-,.
COc1ccc(CCNc2c(-c3cnc(N(C)C)nc3)nc3cnccn23)cc1OC,.,-,.,.,.,.,.
O=C(N/N=C\c1cccc(Cl)c1)c1ccc(Cn2cc(Br)c([N+](=O)[O-])n2)o1,-,-,-,-,-,-,.
CCOC(=O)c1cnc2ccc(OCC)cc2c1N(C)Cc1ccccc1,-,90,-,-,-,-,+
Cc1ccc(NC(=O)c2cc(-c3ccc(F)cc3)on2)cc1C,-,-,-,-,-,-,.
c1ccc(-c2csc3ncnc(N4CCc5ccccc5C4)c23)cc1,-,72,-,-,-,-,+
O=C(Nc1ccccc1N1CCCCC1)c1ccc(Cl)c([N+](=O)[O-])c1,-,-,-,-,-,-,+
SMILES,PfG6PD inh,EP2 modulator,TbHK1 inh,PHOSPHO1 block,HKDC1 inhibitor,PGE2 EP2 inh,EP2 confirm
CC1(C)Oc2ccc(C(=O)N3CCOCC3)cc2N(CC(=O)N2CCOCC2)C1=O,-,74,-,-,-,-,-
C[C@@H]1CC[C@@]2(OC1)O[C@H]1CC3C4CC[C@H]5C[C@@H](O)CC[C@]5(C)C4CC[C@]3(C)[C@H]1[C@@H]2C (stereo not given in full),.,-,.,.,.,-,.
COc1ccccc1CNC(=O)c1c(O)c2c([nH]c1=O)CCCC2,.,-,.,.,.,-,.
COc1ccc(C(=O)NCC(=O)n2nc(C)cc2C)cc1OC,-,66,-,-,-,-,-
COC(=O)c1ccc(CSc2ncnc3c2oc2ccccc23)o1,-,66,-,-,-,-,-
CCOC(=O)CSc1nnc2n(C3CCCCC3)c(=O)c3c4c(sc3n12)CCCC4,-,66,-,-,-,-,-
Cc1ccc(C(=O)OCC(=O)Nc2ccccc2Sc2ccccc2)cc1C,-,69,-,-,-,-,+
CCOc1ccc2[nH]c(=O)c(CN(CCO)S(=O)(=O)c3c(C)cc(C)cc3C)cc2c1,.,-,.,.,.,-,.
CC(=O)N(c1ccc2oc(=O)sc2c1)S(=O)(=O)c1ccccc1,-,-,-,-,-,-,.
CCOc1ccc2c(c1)C(c1cccnc1)=NNC(c1ccc(F)cc1)=N2,.,-,.,.,.,-,.
